Data set [1] is described as follows: Cmax in mouse at 30 mg/kg. The format is ADME, organism-based. Set-up: dose 30 mg/kg. The conditions noted are these: in vivo.
Data set [2] in a line: Antiviral activity against Influenza A virus A/Viet Nam/1203/2004(H5N1) infected in MDCK cells assessed as cell protection after 3 days by cytopathic effect assay. The format is functional, cell-based. Conditions: 72 h; call rule not given here. Summed up:
(§1)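 MDCK cells incubated with test compound and influenza A virus for 72 h (3-day CPE format). Cell viability read by an ATP end point. EC50 is the concentration giving 50% cell protection; mean of N = 3 or greater.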
In general terms: Damage to the host cells serves as the signal in cytopathic effect assays.

A short description of data set [3]: Half life in rat at 3 mg/kg, iv. The format is ADME, organism-based. Set-up: dose 3 mg/kg, route intravenous. The conditions noted are these: in vivo.
Data set [4] can be described thus: Oral bioavailability in rat at 3 mg/kg. Format: ADME, organism-based. The conditions noted are these: in vivo.
Data set [5] has as its system Influenza A virus. In words: Antiviral activity against Influenza A virus A/Puerto Rico/8/34 infected in MDCK cells assessed as cell protection after 3 days by cytopathic effect assay. The conditions noted are these: A/Puerto Rico/8/1934(H1N1), 72 h. Format: functional, organism-based. Summed up: as §1
Data set [6] in a line: Antiviral activity against Influenza A virus A/New York/18/2009 infected in MDCK cells assessed as cell protection after 3 days by cytopathic effect assay. The conditions noted are these: 72 h. The format is functional, cell-based, Influenza A virus (A/New York/18/2009(H1N1)). In a few lines: as §1
Data set [7] can be described thus: Cmax in rat at 3 mg/kg, po. The format is ADME, organism-based. Set-up: dose 3 mg/kg, route oral. Conditions: in vivo.
Data set [8] in a line: Antiviral activity against Influenza A virus A/Mexico/4108/2009 infected in MDCK cells assessed as cell protection after 3 days by cytopathic effect assay. The conditions noted are these: 72 h. The format is functional, cell-based, Influenza A virus (A/Mexico/4108/2009(H1N1)). Summed up: as §1
For data set [9], the target named is Adenosine receptor A2a (Homo sapiens) (UniProt P29274). In words: Inhibition of human adenosine A2A receptor at 10 uM relative to control. Summed up: (§2)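 Competitive binding panel of 68 receptors, ion channels and other targets, run at 10 μM compound; percent inhibition reported.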
The nature of data set [10]: Inhibition of CYP450 (unknown origin) at > 30 uM. Conditions: human. Format: ADME.
Data set [11] in a line: AUC in rat at 3 mg/kg, po. Format: ADME, organism-based. The arrangement: dose 3 mg/kg, route oral. The conditions noted are these: plasma.
Data set [12] in a line: Antiviral activity against Influenza A virus A/Georgia/20/2006 infected in MDCK cells assessed as cell protection after 3 days by cytopathic effect assay. Conditions: 72 h. The format is functional, cell-based, Influenza A virus (A/Georgia/20/2006(H1N1)). Summed up:
as §1

The target of data set [13] is T1, Adenosine receptor A1 (Homo sapiens) (UniProt P30542).
T1 sequence (whole entry): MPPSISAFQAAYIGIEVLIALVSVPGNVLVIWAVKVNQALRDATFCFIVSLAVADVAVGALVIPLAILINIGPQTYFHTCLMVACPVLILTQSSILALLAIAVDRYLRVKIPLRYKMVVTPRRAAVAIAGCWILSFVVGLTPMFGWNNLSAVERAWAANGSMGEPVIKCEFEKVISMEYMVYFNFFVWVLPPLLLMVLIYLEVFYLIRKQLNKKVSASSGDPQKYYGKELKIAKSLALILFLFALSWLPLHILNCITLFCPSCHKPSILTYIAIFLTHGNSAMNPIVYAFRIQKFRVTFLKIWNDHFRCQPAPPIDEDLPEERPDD
The experiment in a line: Inhibition of human adenosine A1 receptor at 10 uM relative to control. In a few lines: as §2

A short description of data set [14]: Clearance in rat at 3 mg/kg, iv. The format is ADME, organism-based. Set-up: dose 3 mg/kg, route intravenous. Conditions: in vivo.
Data set [15] deals with Influenza A virus. The experiment in a line: Antiviral activity against Influenza A virus A/Puerto Rico/8/34 infected in BALB/c mouse assessed as body weight loss at 3 mg/kg bid treated after 48 hrs of infection for 10 days. Format: functional. The conditions noted are these: A/Puerto Rico/8/1934(H1N1). In a few lines: (§3)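 Male BALB/c mice, 8 per study, inoculated intranasally with mouse-adapted A/PR/8/34 at 5e3 TCID50/mouse. Twice-daily treatment began 48 h after infection. Survival and body weight were followed.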

For data set [16], the system named is Influenza A virus. The experiment in a line: Antiviral activity against Influenza A virus A/Puerto Rico/8/34 infected in BALB/c mouse assessed as mouse survival at 1 to 10 mg/kg bid treated after 48 hrs of infection for 10 days. The conditions noted are these: dose mg/kg 1-10. The format is functional, A/Puerto Rico/8/1934(H1N1). Summed up: as §3
Data set [17] in a line: Antiviral activity against Influenza A virus A/California/07/2009 infected in MDCK cells assessed as cell protection after 3 days by cytopathic effect assay. Format: functional, cell-based, Influenza A virus (A/California/07/2009(H1N1)). The conditions noted are these: 72 h. Summed up: as §1
For data set [18], the target named is Voltage-gated inwardly rectifying potassium channel KCNH2 (Homo sapiens, UniProt Q12809). The experiment in a line: Inhibition of human ERG at > 30 uM relative to control. In a few lines: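 hERG tested by manual patch clamp.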
Data set [19] concerns Influenza A virus. The experiment in a line: Antiviral activity against Influenza A virus A/Puerto Rico/8/34 infected in BALB/c mouse assessed as body weight loss at 30 mg/kg bid treated after 48 hrs of infection for 10 days. Conditions: A/Puerto Rico/8/1934(H1N1). Format: functional. In a few lines: as §3
A short description of data set [20]: Antiviral activity against Influenza A virus A/Texas/48/2009 infected in MDCK cells assessed as cell protection after 3 days by cytopathic effect assay. The format is functional, cell-based, Influenza A virus (A/Texas/48/2009(H1N1)). The conditions noted are these: 72 h. In a few lines: as §1
The subject of data set [21] is Influenza A virus. The experiment in a line: Antiviral activity against Influenza A virus A/Puerto Rico/8/34 infected in BALB/c mouse assessed as body weight loss at 1 mg/kg bid treated after 48 hrs of infection for 10 days. Format: functional. Conditions: A/Puerto Rico/8/1934(H1N1). Summed up:
as §3

The test system of data set [22] is Influenza A virus. The experiment in a line: Antiviral activity against Influenza A virus A/Puerto Rico/8/34 infected in BALB/c mouse assessed as body weight loss at 10 mg/kg bid treated after 48 hrs of infection for 10 days. The format is functional. The conditions noted are these: A/Puerto Rico/8/1934(H1N1). Summed up: as §3
The nature of data set [23]: AUC in mouse at 30 mg/kg. The conditions noted are these: plasma. The arrangement: dose 30 mg/kg. The format is ADME, organism-based.
Data set [24] has as its target Glycogen synthase kinase-3 beta (Homo sapiens, UniProt P49841). In words: Inhibition of GSK3beta (unknown origin).

A value given as a limit tells only on which side of the number the result lay.

Sequence of Glycogen synthase kinase-3 beta (P49841 whole entry): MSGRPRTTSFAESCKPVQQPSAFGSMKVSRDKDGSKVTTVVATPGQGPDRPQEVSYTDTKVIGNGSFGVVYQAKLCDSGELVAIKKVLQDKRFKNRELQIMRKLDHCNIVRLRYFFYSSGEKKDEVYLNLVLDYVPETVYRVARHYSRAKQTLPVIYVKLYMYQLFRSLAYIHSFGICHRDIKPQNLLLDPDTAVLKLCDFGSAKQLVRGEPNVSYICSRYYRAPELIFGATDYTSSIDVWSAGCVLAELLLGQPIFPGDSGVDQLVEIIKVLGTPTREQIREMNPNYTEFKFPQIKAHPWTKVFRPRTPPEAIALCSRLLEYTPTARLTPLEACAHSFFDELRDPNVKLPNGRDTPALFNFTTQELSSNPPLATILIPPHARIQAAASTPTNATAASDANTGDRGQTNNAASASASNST
Sequence of Voltage-gated inwardly rectifying potassium channel KCNH2 (Q12809 whole entry): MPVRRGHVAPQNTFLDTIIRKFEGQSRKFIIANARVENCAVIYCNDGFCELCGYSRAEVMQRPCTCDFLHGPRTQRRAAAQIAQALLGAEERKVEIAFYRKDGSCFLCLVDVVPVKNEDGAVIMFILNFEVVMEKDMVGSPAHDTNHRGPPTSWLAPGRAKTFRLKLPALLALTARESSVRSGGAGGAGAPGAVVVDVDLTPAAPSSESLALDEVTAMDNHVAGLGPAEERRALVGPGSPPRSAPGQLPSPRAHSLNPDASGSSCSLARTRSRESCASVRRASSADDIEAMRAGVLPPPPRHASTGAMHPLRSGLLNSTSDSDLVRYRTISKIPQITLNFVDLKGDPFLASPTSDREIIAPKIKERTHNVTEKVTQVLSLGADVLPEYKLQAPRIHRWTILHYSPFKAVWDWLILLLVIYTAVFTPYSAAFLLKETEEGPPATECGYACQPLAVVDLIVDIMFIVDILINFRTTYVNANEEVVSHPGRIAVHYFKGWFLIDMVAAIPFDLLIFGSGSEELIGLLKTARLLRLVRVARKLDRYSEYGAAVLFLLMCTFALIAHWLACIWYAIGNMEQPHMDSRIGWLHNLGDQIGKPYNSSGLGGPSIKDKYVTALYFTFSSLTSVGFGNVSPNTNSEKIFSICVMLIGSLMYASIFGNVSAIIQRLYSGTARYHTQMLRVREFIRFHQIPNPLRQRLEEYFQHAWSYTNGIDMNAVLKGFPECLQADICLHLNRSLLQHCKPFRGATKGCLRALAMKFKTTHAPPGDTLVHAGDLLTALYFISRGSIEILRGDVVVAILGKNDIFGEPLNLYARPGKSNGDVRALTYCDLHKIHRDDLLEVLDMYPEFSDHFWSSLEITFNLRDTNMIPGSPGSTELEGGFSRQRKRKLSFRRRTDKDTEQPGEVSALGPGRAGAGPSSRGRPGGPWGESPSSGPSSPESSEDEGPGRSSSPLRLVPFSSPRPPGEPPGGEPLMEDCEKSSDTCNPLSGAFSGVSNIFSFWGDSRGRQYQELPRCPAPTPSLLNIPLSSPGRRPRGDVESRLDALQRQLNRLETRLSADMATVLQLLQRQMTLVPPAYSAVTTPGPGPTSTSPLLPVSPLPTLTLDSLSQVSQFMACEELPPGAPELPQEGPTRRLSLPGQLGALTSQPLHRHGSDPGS
Sequence of Adenosine receptor A2a (Homo sapiens) (P29274 whole entry): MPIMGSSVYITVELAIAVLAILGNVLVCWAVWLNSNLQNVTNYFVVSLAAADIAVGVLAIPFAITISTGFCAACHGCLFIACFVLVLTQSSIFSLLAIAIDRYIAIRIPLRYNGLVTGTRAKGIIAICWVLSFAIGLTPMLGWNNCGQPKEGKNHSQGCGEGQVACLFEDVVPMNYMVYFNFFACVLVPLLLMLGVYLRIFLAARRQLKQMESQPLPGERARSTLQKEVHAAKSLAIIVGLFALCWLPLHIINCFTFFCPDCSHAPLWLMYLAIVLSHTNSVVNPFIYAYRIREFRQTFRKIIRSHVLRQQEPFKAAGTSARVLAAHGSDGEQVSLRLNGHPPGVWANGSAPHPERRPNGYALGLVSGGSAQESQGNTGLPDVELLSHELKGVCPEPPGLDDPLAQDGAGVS

Broadly, the Cmax is the highest concentration seen after dosing. What is called EC50 is the midpoint of the concentration-response curve. A word on the half-life: it is how long it takes for the measured level to halve. Read a low half-life as rapid decline. The term bioavailability denotes dose-corrected exposure relative to a reference, in per cent. Low values mean poor availability, high ones good availability. A word on the inhibition: it is the relative decrease from the control value, in per cent. As usually defined, the AUC is concentration integrated over time. A higher AUC goes with more exposure. One may read the clearance as the volume of plasma or blood freed of the substance per unit of time. High values mean a high capacity for elimination, low ones a low capacity for elimination. Usually inhibition in vivo stands for the relative decrease from the control value, in per cent. In general, Ki refers to the dissociation constant of the complex between target and ligand, obtained from inhibition or displacement. Lower therefore signals a stronger hold on the target. Regarding `O=C(O)[C@H]1C2CCC(CC2)[C@@H]1Nc1nc(-c2c[nH]c3ncc(F)cc23)ncc1F` [PIMODIVIR], the peak concentration (Cmax) is 18000 ng/mL in data set [1] and 80 ng/mL in [7]. For the same molecule, the EC50 in data set [2] is less than 0.15 nM; in [5], 0.32 nM; in [6] it was 0.59 nM; in data set [8], 2.7 nM; in [12], 2.6 nM; in data set [17] it was 1.8 nM. Also, the EC50 in data set [20] was 2.8 nM. In addition, in data set [3], the half-life is 3.5 h. The molecule further displayed a bioavailability in data set [4] of 26%. The inhibition in data set [9] came to 62%; in data set [13], 96%. For the same molecule, the “inhibition (INH)” value in [10] and in [18] was “Not Active” throughout. In addition, the results for the AUC in data set [11] and in [23] were 500 ng·h/mL and 22000 ng·h/mL, respectively. In data set [14], this molecule displayed a clearance of 26 mL/min/kg. The inhibition in vivo at 3 mg/kg in [15] turned out to be 10.9%. The Survival in data set [16] was 100%. The inhibition in vivo at 30 mg/kg in data set [19] is 30%. The inhibition in vivo at 1 mg/kg in data set [21] worked out at 22.5%. For the same molecule, the inhibition in vivo at 10 mg/kg in data set [22] is 7.1%. In data set [24], this molecule gave a Ki of 1600 nM.

For `NC12CC3CC(CC(C3)C1)C2` [AMANTADINE], the EC50 in [5], in [6], in data set [8], in [12], in [17] and in data set [20] was more than 10000 nM each time.

The values are drawn from ChEMBL document CHEMBL3352362, “Discovery of a novel, first-in-class, orally bioavailable azaindole inhibitor (VX-787) of influenza PB2” (J Med Chem, 2014).
